# Measurements taken from ChEMBL document CHEMBL1208689, “5-Lipoxygenase-activating protein inhibitors. Part 3: 3-{3-tert-Butylsulfanyl-1-[4-(5-methoxy-pyrimidin-2-yl)-benzyl]-5-(5-methyl-pyridin-2-ylmethoxy)-1H-indol-2-yl]-2,2-dimethyl-propionic acid (AM643)-A potent FLAP inhibitor suitable for topical administration” (Bioorg Med Chem Lett, 2010).
# Activity calls are given as the source filed them. The rule behind the calls is not given here.
# Key:
# Cytochrome P450 2C9 = Cytochrome P450 2C9 (Homo sapiens, UniProt P11712); experiment: Inhibition of CYP2C9; assay type: ADME
# Cytochrome P450 2C9, sequence (P11712 whole entry): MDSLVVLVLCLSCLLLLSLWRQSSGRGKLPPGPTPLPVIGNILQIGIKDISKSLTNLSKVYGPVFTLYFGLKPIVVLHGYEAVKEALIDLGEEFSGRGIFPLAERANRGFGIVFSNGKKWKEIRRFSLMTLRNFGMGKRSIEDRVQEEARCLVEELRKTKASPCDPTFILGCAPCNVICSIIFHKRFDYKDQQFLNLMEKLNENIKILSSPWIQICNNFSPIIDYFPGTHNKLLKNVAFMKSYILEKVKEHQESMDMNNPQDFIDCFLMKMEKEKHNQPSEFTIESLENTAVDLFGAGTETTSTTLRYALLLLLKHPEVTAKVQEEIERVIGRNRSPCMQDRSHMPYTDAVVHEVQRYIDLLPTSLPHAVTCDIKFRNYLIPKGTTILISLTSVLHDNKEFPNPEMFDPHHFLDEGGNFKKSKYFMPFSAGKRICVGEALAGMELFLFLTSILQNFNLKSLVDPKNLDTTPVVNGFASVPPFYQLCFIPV
# Blood [1] = experiment: Inhibition of […]-induced LTB4 synthesis in rat whole blood after 15 mins; assay type: functional, tissue-based; details: 0.25 h
# Mus musculus [2] = experiment: Inhibition of arachidonic acid-induced LTB4 production in mouse ear at 30 mg/kg, po administered 4 hrs before arachidonic acid challenge; assay type: functional
# In short: (§1)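 Mice given 30 mg/kg orally in 0.5% methocel 4 h before AA (4 mg in 40 µL ethanol) on one ear, ethanol alone on the other. After 30 min, 6 mm punches weighed and assayed for LTB4 and CysLTs. n = 3/group; means ± SEM; two-tailed t-test versus vehicle.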
# [3] = Solubility of the compound in propylene glycol; assay type: physicochemical
# Rattus norvegicus [4] = species on record: Rattus norvegicus; experiment: Toxicity in rat assessed as change in body weight after 72 hrs; assay type: organism-based; details: in vivo
# In short: (§2)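 Healthy male rats shaved and skin abraded; 2 mL of 10 mg/mL solution in topical vehicle applied over 20% of body area, occluded 24 h, site then cleaned. Draize scoring for erythema/edema and body weight followed over 72 h.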
# Mus musculus [5] = experiment: Inhibition of arachidonic acid-induced ear edema in mouse at 30 mg/kg, po administered 4 hrs before arachidonic acid challenge; assay type: functional; in short: as §1
# Blood [6] = experiment: Inhibition of […]-induced LTB4 synthesis in rat whole blood after 4 hrs; assay type: functional, tissue-based
# [7] = target: T1, Arachidonate 5-lipoxygenase-activating protein (Homo sapiens, UniProt P20292); experiment: Binding affinity to FLAP in human PMN by radioligand displacement assay
# T1 sequence (P20292 whole entry): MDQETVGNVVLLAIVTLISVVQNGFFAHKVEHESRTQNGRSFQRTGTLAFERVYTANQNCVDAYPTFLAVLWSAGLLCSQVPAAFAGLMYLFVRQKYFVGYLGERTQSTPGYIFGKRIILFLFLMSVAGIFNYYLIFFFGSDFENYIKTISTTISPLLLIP
# In short: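 Tritiated-ligand displacement from FLAP-containing membranes; IC50, n = 6.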
# Rattus norvegicus [8] = experiment: Skin irritant activity in abraded rat skin model treated topically after 72 hrs; assay type: ADME, organism-based; details: in vivo, topical_or_ocular; in short: as §2
# Rattus norvegicus [9] = experiment: Skin irritant activity in abraded rat skin model at 10 mg/mL (2 mL), topical after 72 hrs; details: in vivo
# [10] = Solubility of the compound in transcutol; assay type: physicochemical
# [11] = Drug level in mouse plasma at 30 mg/kg, po after 4.5 hrs; details: read-out: Drug uptake
# Mus musculus [12] = experiment: Inhibition of arachidonic acid-induced ear edema in topically dosed mouse at 1 to 10%; assay type: functional, organism-based
# Blood [13] = experiment: Inhibition of […]-induced LTB4 synthesis in mouse whole blood after 4 hrs; assay type: functional, tissue-based
# Cytochrome P450 2D6 = Cytochrome P450 2D6 (Homo sapiens, UniProt P10635); experiment: Inhibition of CYP2D6; assay type: ADME
# Cytochrome P450 2D6, sequence (P10635 whole entry): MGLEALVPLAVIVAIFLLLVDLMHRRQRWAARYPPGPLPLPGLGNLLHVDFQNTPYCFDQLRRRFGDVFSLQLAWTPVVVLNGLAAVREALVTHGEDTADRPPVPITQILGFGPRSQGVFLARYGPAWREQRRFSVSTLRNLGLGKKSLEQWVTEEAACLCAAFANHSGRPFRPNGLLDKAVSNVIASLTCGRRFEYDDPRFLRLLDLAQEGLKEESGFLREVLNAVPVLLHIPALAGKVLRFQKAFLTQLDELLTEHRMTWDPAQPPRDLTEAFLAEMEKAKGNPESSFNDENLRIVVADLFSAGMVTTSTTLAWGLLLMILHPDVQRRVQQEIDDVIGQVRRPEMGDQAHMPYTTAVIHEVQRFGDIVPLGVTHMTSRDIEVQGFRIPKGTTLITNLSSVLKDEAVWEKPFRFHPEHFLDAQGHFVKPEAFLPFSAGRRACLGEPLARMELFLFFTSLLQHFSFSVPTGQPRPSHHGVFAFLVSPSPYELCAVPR
# Mus musculus [14] = experiment: Inhibition of arachidonic acid-induced LTB4 production in topically dosed mouse at 1 to 10%; assay type: functional, organism-based
# Mus musculus [15] = experiment: Inhibition of arachidonic acid-induced cysteinyl leukotriene production in topically dosed mouse ear; assay type: functional, organism-based
# In short: (§3)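 AA (4 mg/ear in ethanol) applied topically to mouse ear, compound applied topically at 0.01% or 0.1%. After 30 min, 6 mm ear punches weighed and assayed for CysLTs and LTB4. n = 3/group; means ± SEM; ANOVA with Dunnett's post hoc test, or t-test, versus vehicle.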
# Mus musculus [16] = experiment: Inhibition of arachidonic acid-induced cysteinyl leukotriene production in topically dosed mouse at 0.1%; assay type: functional; in short: as §3
# Mus musculus [17] = experiment: Inhibition of arachidonic acid-induced LTB4 production in topically dosed mouse at 0.1%; assay type: functional; in short: as §3
# Cytochrome P450 3A4 = Cytochrome P450 3A4 (Homo sapiens, UniProt P08684); experiment: Inhibition of CYP3A4; assay type: ADME
# Cytochrome P450 3A4, sequence (P08684 whole entry): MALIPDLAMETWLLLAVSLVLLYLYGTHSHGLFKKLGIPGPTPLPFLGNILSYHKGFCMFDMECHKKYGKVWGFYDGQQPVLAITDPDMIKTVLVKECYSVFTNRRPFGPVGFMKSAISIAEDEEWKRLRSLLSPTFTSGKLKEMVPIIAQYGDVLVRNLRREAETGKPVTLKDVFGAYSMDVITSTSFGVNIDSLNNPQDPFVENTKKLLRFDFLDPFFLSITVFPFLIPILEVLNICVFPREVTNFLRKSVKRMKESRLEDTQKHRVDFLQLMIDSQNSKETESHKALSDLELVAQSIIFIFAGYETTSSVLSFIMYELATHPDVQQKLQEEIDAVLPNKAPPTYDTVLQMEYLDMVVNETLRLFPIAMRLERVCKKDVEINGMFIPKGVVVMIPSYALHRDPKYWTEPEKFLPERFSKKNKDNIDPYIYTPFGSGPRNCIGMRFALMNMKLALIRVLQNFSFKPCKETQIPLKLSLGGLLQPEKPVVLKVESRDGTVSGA
# [18] = Inhibition of […]-induced LTB4 synthesis in human leukocytes; assay type: functional, cell-based; details: Leukocyte
# In short: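 Human leukocytes stimulated with calcium ionophore […]; LTB4 synthesis measured; IC50.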
# [19] = target: T2, Prostaglandin G/H synthase 2 (Homo sapiens, UniProt P35354); experiment: Inhibition of COX2
# T2 sequence (P35354 whole entry): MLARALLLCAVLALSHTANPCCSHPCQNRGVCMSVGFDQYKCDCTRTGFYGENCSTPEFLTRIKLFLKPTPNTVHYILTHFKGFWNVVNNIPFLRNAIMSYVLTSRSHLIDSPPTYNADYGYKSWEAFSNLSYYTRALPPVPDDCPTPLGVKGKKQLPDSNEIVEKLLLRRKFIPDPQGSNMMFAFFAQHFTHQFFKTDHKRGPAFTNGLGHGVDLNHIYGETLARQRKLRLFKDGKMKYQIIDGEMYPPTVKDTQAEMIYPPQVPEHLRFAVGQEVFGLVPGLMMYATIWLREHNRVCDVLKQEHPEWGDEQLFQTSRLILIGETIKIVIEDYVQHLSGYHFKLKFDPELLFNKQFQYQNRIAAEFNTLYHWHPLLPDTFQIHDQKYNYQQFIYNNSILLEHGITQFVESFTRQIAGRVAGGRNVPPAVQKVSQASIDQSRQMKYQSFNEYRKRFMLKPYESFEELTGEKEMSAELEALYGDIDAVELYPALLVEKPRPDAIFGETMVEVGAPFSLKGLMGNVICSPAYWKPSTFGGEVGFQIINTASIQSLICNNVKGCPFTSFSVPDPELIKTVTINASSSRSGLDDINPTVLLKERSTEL
# Rattus norvegicus [20] = experiment: Skin irritant activity in abraded rat skin model at 10 mg/mL (2 mL), topical after 72 hrs; details: in vivo; remark: listed apart in the source
# Mus musculus [21] = experiment: Inhibition of arachidonic acid-induced cysteinyl leukotriene production in topically dosed mouse at 1 to 10%; assay type: functional, organism-based
# [22] = Solubility of the compound in water; assay type: physicochemical; details: buffer
# Mus musculus [23] = experiment: Inhibition of arachidonic acid-induced LTB4 production in topically dosed mouse ear; assay type: functional, organism-based; in short: as §3
# Blood [24] = experiment: Inhibition of […]-induced LTB4 synthesis in human whole blood after 5 hrs; assay type: functional, tissue-based
# Blood [25] = experiment: Inhibition of […]-induced LTB4 synthesis in human whole blood after 15 mins; assay type: functional, tissue-based; details: 0.25 h
# Mus musculus [26] = experiment: Inhibition of arachidonic acid-induced cysteinyl leukotriene production in mouse ear at 30 mg/kg, po administered 4 hrs before arachidonic acid challenge; assay type: functional; in short: as §1
# Mus musculus [27] = experiment: Inhibition of arachidonic acid-induced ear edema in topically dosed mouse at 0.1%; assay type: functional; in short: as §3
# Blood [28] = experiment: Inhibition of […]-induced LTB4 synthesis in mouse whole blood after 15 mins; assay type: functional, tissue-based; details: 0.25 h
# [29] = Terminal half life in rat at 1 mg/kg, iv; assay type: ADME, organism-based; parameters: dose 1 mg/kg, route intravenous; details: in vivo, read-out: beta t1/2 (converted)
# In short: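 Rat given 1 mg/kg intravenously in 10% EtOH/40% PEG400/50% water; plasma concentration–time profile used for terminal half-life.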
# [30] = target: Prostaglandin G/H synthase 1 (Homo sapiens, UniProt P23219); experiment: Inhibition of COX1
# Prostaglandin G/H synthase 1, sequence (P23219 whole entry): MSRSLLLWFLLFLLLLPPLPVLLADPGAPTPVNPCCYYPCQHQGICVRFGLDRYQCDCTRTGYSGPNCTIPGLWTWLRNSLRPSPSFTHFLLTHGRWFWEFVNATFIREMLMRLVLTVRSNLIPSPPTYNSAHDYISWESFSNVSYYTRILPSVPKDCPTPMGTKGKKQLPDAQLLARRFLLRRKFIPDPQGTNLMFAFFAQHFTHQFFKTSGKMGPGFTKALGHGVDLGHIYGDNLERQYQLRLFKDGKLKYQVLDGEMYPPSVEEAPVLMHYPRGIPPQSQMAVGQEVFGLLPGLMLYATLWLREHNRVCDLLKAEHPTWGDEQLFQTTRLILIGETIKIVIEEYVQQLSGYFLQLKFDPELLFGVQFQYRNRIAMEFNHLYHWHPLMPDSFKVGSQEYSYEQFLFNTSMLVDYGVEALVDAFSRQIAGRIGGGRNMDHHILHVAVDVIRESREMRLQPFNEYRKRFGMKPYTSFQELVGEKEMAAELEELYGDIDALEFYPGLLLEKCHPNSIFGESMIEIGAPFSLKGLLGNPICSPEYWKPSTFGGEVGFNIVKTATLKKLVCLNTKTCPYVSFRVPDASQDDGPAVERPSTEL
structure (smiles),measurement,setting,value
COc1cnc(-c2ccc(Cn3c(CC(C)(C)C(=O)[O-])c(SC(C)(C)C)c4cc(OCc5ccc(C)cn5)ccc43)cc2)nc1.[Na+],IC50,Cytochrome P450 2C9,4500 nM
same,IC50,Blood [1],78 nM
same,inhibition in vivo at 30 mg/kg,Mus musculus [2],33%
same,solubility,[3],75%
same,Activity,Rattus norvegicus [4],Non-toxic
same,inhibition in vivo at 30 mg/kg,Mus musculus [5],65%
same,IC50,Blood [6],11 nM
same,IC50,[7],2 nM
same,Activity,Rattus norvegicus [8],Non-toxic
same,Activity,Rattus norvegicus [9],Non-toxic
same,solubility,[10],15%
same,concentration at 4.5 h,[11],1500 nM
same,inhibition,Mus musculus [12],inactive
same,IC50,Blood [13],4 nM
same,IC50,Cytochrome P450 2D6,> 30000 nM
same,inhibition,Mus musculus [14],inactive
same,inhibition,Mus musculus [15],Dose-dependent effect
same,inhibition (INH),Mus musculus [16],37%
same,inhibition (INH),Mus musculus [17],55%
same,IC50,Cytochrome P450 3A4,8800 nM
same,IC50,[18],0.6 nM
same,IC50,[19],> 100000 nM
same,Activity,Rattus norvegicus [20],Non-toxic
same,inhibition,Mus musculus [21],inactive
same,solubility,[22],10%
same,inhibition,Mus musculus [23],Dose-dependent effect
same,IC50,Blood [24],81 nM
same,IC50,Blood [25],161 nM
same,inhibition in vivo at 30 mg/kg,Mus musculus [26],57%
same,inhibition (INH),Mus musculus [27],61%
same,IC50,Blood [28],26 nM
same,half-life,[29],2 h
same,IC50,[30],> 100000 nM
